The source made the active and inactive calls. No cut-off for these calls is given here.
Columns and labels:
[1] = target: T1, B1 bradykinin receptor (Homo sapiens, UniProt P46663); experiment: Binding affinity to human bradykinin B1 receptor
T1 sequence (P46663 whole entry): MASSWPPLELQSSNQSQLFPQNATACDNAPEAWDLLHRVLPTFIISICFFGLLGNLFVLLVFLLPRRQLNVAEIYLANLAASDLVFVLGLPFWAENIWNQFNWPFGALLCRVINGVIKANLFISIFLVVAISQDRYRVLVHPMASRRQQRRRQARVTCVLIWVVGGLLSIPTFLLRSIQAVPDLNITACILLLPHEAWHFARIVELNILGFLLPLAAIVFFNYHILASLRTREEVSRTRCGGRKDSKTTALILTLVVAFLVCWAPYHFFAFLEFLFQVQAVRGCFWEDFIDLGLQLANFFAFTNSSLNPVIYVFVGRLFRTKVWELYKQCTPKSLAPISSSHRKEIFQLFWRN

[2] = system: Rattus norvegicus; experiment: Antiinflammatory activity in Wistar rat pain model assessed as inhibition of DABK-induced paw oedema at 1 mg/kg, po administered 60 mins before DABK challenge; assay type: functional
How it was run: (§1)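 Male Wistar rats, 120–150 g, LPS-pretreated; oral dosing in 5% (v/v) Tween 80 in saline before DABK injection. Paw volume by plethysmometer at 0, 10, 20, 30 min post-DABK; maximum edema volume taken. Percent inhibition from treated group means versus simultaneous vehicle means; ANOVA with Dunnett's test versus vehicle.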

[3] = system: Rattus norvegicus; experiment: Antiinflammatory activity in Wistar rat pain model assessed as inhibition of DABK-induced paw oedema at 0.3 mg/kg, po administered 60 mins before DABK challenge; assay type: functional; how it was run: as §1
[4] = system: Rattus norvegicus; experiment: Antiinflammatory activity in Wistar rat pain model assessed as inhibition of DABK-induced paw oedema at 3 mg/kg, po administered 60 mins before DABK challenge; assay type: functional; details: read-out: INH; how it was run: as §1
[5] = system: Rattus norvegicus; experiment: Antihyperalgesic activity in Sprague-Dawley rat assessed as decrease in CFA-induced joint pain at 1 to 3 mg/kg, po administered 3 days post CFA challenge; assay type: functional, organism-based
How it was run: (§2)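 Knee monoarthritis induced by intra-articular CFA (0.1 ml); joint pain read as hind-limb weight-bearing deficit on an incapacitance tester (difference between un-injected and injected limbs as % of total hind-limb weight). Rats with post-CFA baseline 20–60% enrolled and randomized to equalize baselines; oral dosing on Day 3 post-CFA in 5% Tween 80 in saline; readings pre-dose and 0.5, 1, 2, 3, 4 h post-dose; change from baseline at maximum effect.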

[6] = system: Liver microsomes; experiment: Intrinsic clearance in rat liver microsomes assessed per gram of liver at 2.5 uM after 20 mins; assay type: ADME, Microsome
[7] = target: T2, B1 bradykinin receptor (Rattus norvegicus, UniProt P97583); experiment: Antagonist activity at rat bradykinin B1 receptor; assay type: functional
T2 sequence (P97583 whole entry): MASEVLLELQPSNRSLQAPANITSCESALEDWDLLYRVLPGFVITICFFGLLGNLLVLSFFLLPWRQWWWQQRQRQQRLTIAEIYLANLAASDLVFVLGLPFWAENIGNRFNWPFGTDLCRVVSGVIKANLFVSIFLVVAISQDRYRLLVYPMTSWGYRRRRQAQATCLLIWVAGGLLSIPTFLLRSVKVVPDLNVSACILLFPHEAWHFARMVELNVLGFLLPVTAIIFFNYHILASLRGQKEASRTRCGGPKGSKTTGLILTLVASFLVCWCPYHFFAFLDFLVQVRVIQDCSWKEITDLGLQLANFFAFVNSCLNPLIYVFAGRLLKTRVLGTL

[8] = system: Liver microsomes; experiment: Intrinsic clearance in human liver microsomes assessed per gram of liver at 2.5 uM after 20 mins; assay type: ADME, Microsome
[9] = system: Rattus norvegicus; experiment: Antiinflammatory activity in Wistar rat pain model assessed as inhibition of DABK-induced paw oedema at 0.3 mg/kg, po administered 120 mins before DABK challenge measured by plethysometric analysis; assay type: functional; how it was run: as §1
[10] = system: Rattus norvegicus; experiment: Antiinflammatory activity in Wistar rat pain model assessed as inhibition of DABK-induced paw oedema at 0.03 mg/kg, po administered 120 mins before DABK challenge measured by plethysometric analysis; assay type: functional; how it was run: as §1
[11] = system: Rattus norvegicus; experiment: Antiinflammatory activity in Wistar rat pain model assessed as inhibition of DABK-induced paw oedema at 0.1 mg/kg, po administered 120 mins before DABK challenge measured by plethysometric analysis; assay type: functional; how it was run: as §1
[12] = target: T3, B2 bradykinin receptor (Homo sapiens) (UniProt P30411); experiment: Antagonist activity at human bradykinin B2 receptor at 1 uM; assay type: functional; parameters: scale not given: the % may be the effect or the level left
T3 sequence (whole entry): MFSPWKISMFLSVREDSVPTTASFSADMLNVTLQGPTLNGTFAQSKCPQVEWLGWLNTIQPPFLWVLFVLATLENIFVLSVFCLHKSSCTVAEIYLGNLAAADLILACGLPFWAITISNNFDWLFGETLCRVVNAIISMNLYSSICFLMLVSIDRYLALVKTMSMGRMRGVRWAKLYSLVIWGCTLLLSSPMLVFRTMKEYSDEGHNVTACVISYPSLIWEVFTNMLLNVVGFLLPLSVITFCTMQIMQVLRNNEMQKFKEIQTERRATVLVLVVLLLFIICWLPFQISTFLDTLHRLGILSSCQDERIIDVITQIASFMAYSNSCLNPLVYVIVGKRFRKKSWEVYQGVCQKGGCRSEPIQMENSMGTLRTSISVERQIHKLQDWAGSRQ

[13] = system: Rattus norvegicus; experiment: Antiinflammatory activity in po dosed Wistar rat pain model assessed as inhibition of DABK-induced paw oedema administered 120 mins before DABK challenge measured by plethysometric analysis; assay type: functional, organism-based; how it was run: as §1
[14] = system: Rattus norvegicus; experiment: Antihyperalgesic activity in po dosed Sprague-Dawley rat assessed as decrease in CFA-induced joint pain administered 3 days post CFA challenge; assay type: functional, organism-based; how it was run: as §2
[15] = system: Rattus norvegicus; experiment: Antiinflammatory activity in Wistar rat pain model assessed as inhibition of DABK-induced paw oedema at 3 mg/kg, po administered 30 mins before DABK challenge measured by plethysometric analysis; assay type: functional; how it was run: as §1
[16] = system: Rattus norvegicus; experiment: Antiinflammatory activity in Wistar rat pain model assessed as inhibition of DABK-induced paw oedema at 1 mg/kg, po administered 30 mins before DABK challenge measured by plethysometric analysis; assay type: functional; how it was run: as §1
[17] = system: Rattus norvegicus; experiment: Antiinflammatory activity in Wistar rat pain model assessed as inhibition of DABK-induced paw oedema at 10 mg/kg, po administered 30 mins before DABK challenge measured by plethysometric analysis; assay type: functional; how it was run: as §1

Structure (SMILES)	Ki [1] [nM]	CLint [6] [mL/min/g]	IC50 [7] [nM]	CLint [8] [mL/min/g]	other results
O=C(CC1Cc2ccccc2CN1S(=O)(=O)c1ccc(Cl)c(Cl)c1)NCCc1ccc(C2=NCCN2)cc1 (centres undefined)	481				
O=C(O)Cc1ccccc1Nc1c(Cl)cccc1Cl [DICLOFENAC]					inhibition in vivo at 1 mg/kg [2]: 24%; inhibition in vivo at 0.3 mg/kg [3]: 23%; inhibition in vivo at 3 mg/kg [4]: 35%; Activity [5]: Active
COc1ccc(S(=O)(=O)N2c3ccccc3-c3ccccc3C2CC(=O)NCCc2ccc(C3=NCCN3)cc2)cc1 (centres undefined)	15.5	4.8	81	14.5	
COc1cccc2c1-c1ccccc1N(S(=O)(=O)c1ccc(Cl)c(Cl)c1)C2CC(=O)NCCc1ccc(C2=NCCN2)cc1 (centres undefined)	1.7	2.6	21	1	
O=C(CC1CCc2ccccc2N1S(=O)(=O)c1ccc(Cl)c(Cl)c1)NCCN1CCN(c2ccncc2)CC1 (centres undefined)	166	7.4		16.8	
Cc1ccc(S(=O)(=O)N2c3ccccc3-c3ccccc3C2CC(=O)NCCc2ccc(C3=NCCN3)cc2)cc1 (centres undefined)	4.7	1.5	52	12.9	
O=C(CC1c2cc(F)ccc2-c2ccccc2N1S(=O)(=O)c1ccc(Cl)c(Cl)c1)NCCc1ccc(C2=NCCN2)cc1 (centres undefined)	1.2	1.6	45	5.5	
O=C(CC1CCc2ccccc2N1S(=O)(=O)c1ccc(Cl)c(Cl)c1)NCCc1ccc(C2=NCCN2)cc1 (centres undefined)	6.3	2.6		7.1	
O=C(CC1COc2ccccc2N1S(=O)(=O)c1ccc(Cl)c(Cl)c1)NCCc1ccc(C2=NCCN2)cc1 (centres undefined)	480				
O=C(CC1c2ccccc2CCN1S(=O)(=O)c1ccc(Cl)c(Cl)c1)N1CCC(Cc2ccc(C3=NCCN3)cc2)CC1 (centres undefined)	3.8	2.4		13.1	
COc1cccc2c1-c1ccccc1N(S(=O)(=O)c1ccc(Cl)c(Cl)c1)C2CC(=O)N[C@H]1CC[C@H](CCN2CCCC2)CC1 (some centres undefined)	8.9	1.8	43	1.1	inhibition in vivo at 0.3 mg/kg [9]: 54%; inhibition in vivo at 0.03 mg/kg [10]: 19%; inhibition in vivo at 0.1 mg/kg [11]: 27%; Activity [12]: 5.8%; inhibition [13]: Dose-dependent effect; Activity [14]: Dose-dependent effect
O=C(CC1c2ccccc2CCN1S(=O)(=O)c1ccc(Cl)c(Cl)c1)NCCc1ccc(C2=NCCN2)cc1 (centres undefined)	2.2	1.9		4.2	
O=C(CC1C(=O)Nc2ccccc2N1S(=O)(=O)c1ccc(Cl)c(Cl)c1)Nc1ccccc1 (centres undefined)	1400				
COc1ccc2cc(S(=O)(=O)N[C@H](CC(=O)N[C@H](Cc3ccc(CN4[C@H](C)CCC[C@@H]4C)cc3)C(=O)N(C)C(C)C)c3ccc4c(c3)OCO4)ccc2c1					inhibition in vivo at 3 mg/kg [15]: 16%; inhibition in vivo at 1 mg/kg [16]: 6%; inhibition in vivo at 10 mg/kg [17]: 30%; Activity [5]: Active
O=C(CC1c2cc(F)cc(F)c2-c2ccccc2N1S(=O)(=O)c1ccc(Cl)c(Cl)c1)NCCc1ccc(C2=NCCN2)cc1 (centres undefined)	9.1	3.9	42	8	
O=C(CC1CCc2ccccc2N1S(=O)(=O)c1ccc(Cl)c(Cl)c1)N[C@H]1CC[C@H](CCC2=NCCN2)CC1 (some centres undefined)	4.3	0.6		9	
O=C(CC1CCc2ccccc2N1S(=O)(=O)c1ccc(Cl)c(Cl)c1)Nc1ccc(N2CCC(N3CCCCC3)CC2)cc1 (centres undefined)	628				
Cc1cc(C)c(S(=O)(=O)N2c3ccccc3-c3ccccc3C2CC(=O)NCCc2ccc(C3=NCCN3)cc2)cc1C (centres undefined)	2.9	2.7	21	16.4	
O=C(CC1c2ccccc2CCN1S(=O)(=O)c1ccc(Cl)c(Cl)c1)N[C@H]1CC[C@H](CCC2=NCCN2)CC1 (some centres undefined)	1	1.1		12.5	
O=C(CC1c2ccccc2-c2ccccc2N1S(=O)(=O)c1ccc(Cl)c(Cl)c1)NCCc1ccc(C2=NCCN2)cc1 (centres undefined)	3.1	2.5	28	9.8	
O=C(CC1c2ccccc2CCN1S(=O)(=O)c1ccc(Cl)c(Cl)c1)Nc1ccc(N2CCC(N3CCCCC3)CC2)cc1 (centres undefined)	138				
